The subject of the series is MS2 coat protein. Kind of series: apparent Kd, MS2 coat protein; higher = weaker binding; RNA-MaP array; FMN 200 µM where present. The method in brief: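 The apparent Kd comes from binding curves fitted cluster by cluster, filtered, and summarised as a median. Those curves followed SNAP-549-labelled MS2 coat protein from 0.7 or 1.5 nM, doubling to 3 µM, on Illumina sequencing-chip clusters where stalled E. coli RNA polymerase had transcribed the designs, without and then with constant ligand. The buffer was 100 mM Tris-HCl pH 7.5, 80 mM KCl, 4 mM MgCl2, BSA, DTT, yeast tRNA and Tween-20, and green signal was normalised to red-channel RNA signal and control-cluster median Fmax.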

Where [1] appears, read: designed as: ON switch for flavin mononucleotide, no ligand.
The mark [2] stands for this setting: ligand present: flavin mononucleotide, designed as: ON switch for flavin mononucleotide.
Where [3] appears, read: designed as: OFF switch for flavin mononucleotide, no ligand.
Where [4] appears, read: ligand present: flavin mononucleotide, designed as: OFF switch for flavin mononucleotide.

The values that follow come from the EternaBench riboswitch data.

As a reminder, the apparent Kd is a dissociation constant that holds for the conditions of the assay. On to “GCCCUAAGGCGGGCCGACCAUACAUGAGGAUCACCCAUGUCGAGAAGGUGCUCACGGGUGGGUGGCAAGGAUAUCGGGUCGGAU”, for which the “apparent Kd” value is 77.1 nM under setting [1] and 41.4 nM under setting [2].

For the sequence “GACACUAUGUUUGUCAGAUAGAGAGAGGAUAUGGGUCAUGAGACAUGAGGAUCACCCAUGUAUAAUCAGAAGGCUCGAGUACGA”, the “apparent Kd” value reads like this: under setting [1], 19.1 nM; under setting [2], 13.7 nM.

Take “CUGAAUCUAGGAUAUUGUACUGCUGACAUGAGGAUCACCCAUGUAUGUUAACUCGGCCGUCGAGAAGGAGAACAUA”: the “apparent Kd” value runs as follows: under setting [3], 36.1 nM; under setting [4], 27.6 nM.

As for “UAAUAAAGUGUGAGGAUAUGCUGGUCCUUGGAUCAGCAGAAGGCACAUGAGGAUCACCCAUGUAAUAUAUAAAU”, the “apparent Kd” value worked out at 97.2 nM under setting [3] and 292 nM under setting [4].

As for “GAGCGCUGUCAAGGAUAUCCGAAAAGAAAAUAAGGAGAAGGUGACAUGAGGAUCACCCAUGUGCACUGGGUGGACGCGCGCUCC”, the “apparent Kd” value under setting [3] came out at 459 nM and the “apparent Kd” value under setting [4] came to 256 nM.

“CUGCUCGUAGAGAAGGCGUGGGCACAUGAGGAUCACCCAUGUCGCAGUACGAGGAUAUUUGCCGGCCCGCCCAAAAUGGCGCGG”: the “apparent Kd” value was determined as 501 nM under setting [1] and 119 nM under setting [2].

For “AACCGCGACCGGCCUGGCACGUCGAGAAGGGUACGUGACUUGCUUUACAUGAGGAUCACCCAUGUACAGGAUAUCGAAUAGCCG”, the “apparent Kd” value under setting [3] turned out to be 8.4 nM and the “apparent Kd” value under setting [4] worked out at 11 nM.

Consider “GUACGUGGACAGAAGGCGACAUGAGGAUCACCCAUGUUGGCUCGGGUACGAGCGAUCCGCGUGAUUGAGGAUAUGUCUGCGGGC”, for which the “apparent Kd” value under setting [3] was determined as 20 nM and the “apparent Kd” value under setting [4] was found to be 80.8 nM.

Take “UUGAAGCUCACAGGAUAUCAGUAUGCACGAUCUAGCGCAUUAAUGAACUGCUGAGAAGGGUGAGACAUGAGGAUCACCCAUGUA”: the “apparent Kd” value is 593 nM under setting [1] and 209 nM under setting [2].

Take “CCCUCACAUGAGGAUCACCCAUGUCAGGAUAUUCGAGGCGCAAAUACGCCAAAUGCAGGAAGAAGGGACGUGCC”: the “apparent Kd” value under setting [3] was determined as 15.5 nM and the “apparent Kd” value under setting [4] came out at 22.4 nM.

As to “CUGUUUGUAGGAUAUACAUGCGGAACCCUCUUCAUGGAAAGACAUGAGGAUCACCCAUGUAGAAGGAUGAAGAG”, the “apparent Kd” value was found to be 19.7 nM under setting [3] and 17.9 nM under setting [4].

As for “CAGGUAGACUGAGGAUAUACAAUAAACAGCUAGUCUAUCUAGCUGCUCACAUGAGGAUCACCCAUGUAGAAGGCAGUCUGCCUG”, the “apparent Kd” value reads like this: under setting [3], 18.7 nM; under setting [4], 45.1 nM.

Take “AAAUAAACUACGAAGAUAUCCUCACAUGAGGAUCACCCAUGUCAGGAUAUUUGUCCUAAAAGGACAGAGAAGGGACGUCGUAGA”: the “apparent Kd” value under setting [3] is 5.09 nM and the “apparent Kd” value under setting [4] turned out to be 7.54 nM.

In the case of “AGAGUGUGAGGAUAUAUGGUGAAGAUGAAGGGAUAGAAGGAGUAGAAGGUACAUGAGGAUCACCCAUGUUAGGA”, the “apparent Kd” value reads like this: under setting [3], 25.2 nM; under setting [4], 25.7 nM.

Take “UUUUAGCUAGGAUAUACAUUUUUUUUAUUAUCCUCAUUAUUACAUGAGGAUCACCCAUGUAGAAGGAGCAUUUU”: the “apparent Kd” value runs as follows: under setting [3], 237 nM; under setting [4], 313 nM.

Consider “ACAGCGGCAGGAUAUGCAUGCUCCGACUUAUGCCUACAAAGACAUGAGGAUCACCCAUGUAGAAGGGCCAGCGG”, for which the “apparent Kd” value is, setting by setting: under setting [3], 13.8 nM; under setting [4], 15.2 nM.

For “UAUAUAUAGUAAGGAUAUGUAUUUAAUUUAUAAACAGAAGGUACUGACAUGAGGAUCACCCAUGUUUUAGUGUGGGCAUGUAGA”, the “apparent Kd” value was 97.9 nM under setting [3] and 147 nM under setting [4].

With “GCCUGAUCAACUCUAGGCCCAGACAGAAGGGCACACGGUCUAAGUCACAUGAGGAUCACCCAUGUGCAGGAUAUGUCUCGACUC”, the “apparent Kd” value under setting [3] was found to be 8.03 nM and the “apparent Kd” value under setting [4] turned out to be 21.4 nM.

Regarding “UUUACUAACGAAGGAUAUGGUUACAUGAGGAUCACCCAUGUAUGUAUAUUGAUCUAGUAUUUUAACCAGAAGGUCGUGAUUUUU”, the “apparent Kd” value runs as follows: under setting [3], 31.6 nM; under setting [4], 45.3 nM.

For “CGUCUGUGAGGAUAUGGUAUCGUUUACAUGAGGAUCACCCAUGUUUCAUGGGACUAGAGACUAGAAGGUACUGACG”, the “apparent Kd” value under setting [3] was 1310 nM and the “apparent Kd” value under setting [4] was 870 nM.

As for “GCCAUCACAUGAGGAUAUGCUCGGGUUUCCCGAGCAGAAGGCAUGUCAUAAGACAUGAGGAUCACCCAUGUAGGUAAGAUGGCA”, the “apparent Kd” value is 292 nM under setting [1] and 13.6 nM under setting [2].

Consider “AGGUAACAUGAGGAUCACCCAUGUCAGGAUAUCAGUAAGAUGAGUAUAGAAUAGAGUAUGAGAAGGGACUAUAU”, for which the “apparent Kd” value came to 36.5 nM under setting [3] and 28.6 nM under setting [4].

On to “CCAUCAGCGGGCGGAUCGGUUGGACAUGAGGAUCACCCAUGUAGAAGGACCGGUGGAUUCCGGCGGUAGGAUAUACAUUUGGUG”, for which the “apparent Kd” value is, setting by setting: under setting [3], 9.1 nM; under setting [4], 16.3 nM.

For the sequence “CGCCUGGGAGGAUAUCCAAUAUAUGACAUGAGGAUCACCCAUGUUUCCACUCGUACCUCCGGAGAAGGCCCUGCGU”, the “apparent Kd” value by setting is: under setting [3], 22.2 nM; under setting [4], 23.5 nM.

As for “CUAAAACAUGAGGAUCACCCAUGUCAACAAAGUCGAGGAUAUGGGCAAAUAAAAUAAGAACCAGAAGGCGAAUAAC”, the “apparent Kd” value runs as follows: under setting [1], 409 nM; under setting [2], 36.2 nM.

For the sequence “AAUGAGCAGUAGAAGGCAUGUCUACGGACAUGAGGAUCACCCAUGUUGUGAAUCCGAAAGGAGCGUGAGGAUAUACUGCUCUAA”, the “apparent Kd” value turned out to be 85.6 nM under setting [1] and 18.8 nM under setting [2].

Take “AGAAACUACGAGAAGGACAUAUGGUACUUCAGCUACAUGAGGAUCACCCAUGUAGGAUAUCGUAGUUUCAGGAUCGUGAGAUCA”: the “apparent Kd” value under setting [3] was determined as 5.65 nM and the “apparent Kd” value under setting [4] came to 6.02 nM.

With “AGCUAGUGAGGAUAUACGAACAUGUCAAAAGACUGUAAGGGACAUGAGGAUCACCCAUGUAGAAGGCACUAGCA”, the “apparent Kd” value runs as follows: under setting [3], 45.2 nM; under setting [4], 384 nM.

For “GUUUAUUUACAGAAGGUGUUUUACAUGAGGAUCACCCAUGUUUAAAGGUAUAAAGAAUUUAUUUACAAGGAUAUGUACAAUUUU”, the “apparent Kd” value by setting is: under setting [1], 34.1 nM; under setting [2], 22.1 nM.

Regarding “GUUCGUUUGAUAGGAUAUCGCUAUACAUGAGGAUCACCCAUGUUUACCACGCUGGUUUUUCGUACCGAGAAGGAUUCUGAUGAU”, the “apparent Kd” value was found to be 40.2 nM under setting [1] and 36.2 nM under setting [2].

Take “UGGGAUGGCUAGAAGGCUCCUUAUACUACAGGGAGAGGAUAUGGCACAUGAGGAUCACCCAUGUGUACCUGUAGGUGAUCCACA”: the “apparent Kd” value under setting [3] came out at 113 nM and the “apparent Kd” value under setting [4] was 108 nM.

On to “UGGCUGAGUCGAGGAUAUGAUCUUCAUAUAAUAACAUGAGGAUCACCCAUGUAUAAUUACAUGGAUCAGAAGGCGACUCAGCCA”, for which the “apparent Kd” value under setting [2] worked out at 38.1 nM.

Regarding “GGUUAUUGCAAGGAUAUGCUAUUAUUUUAUUUUGCAGAAGGUGCAACAUGAGGAUCACCCAUGUUGGAGGGUUU”, the “apparent Kd” value runs as follows: under setting [3], 21.5 nM; under setting [4], 41.1 nM.

For “GAGCGAAAGCUCAAUGUCGAUAGCAGAAGGACAUGAAAACAUGAAAACACAUGAGGAUCACCCAUGUAGGAUAUGCUAUCGACU”, the “apparent Kd” value is 9.43 nM under setting [3] and 84.8 nM under setting [4].

Turning to “AAUUGGAUGCAGAAGGCAUGGACGACUCGUCACAUUAACAUGAGGAUCACCCAUGUCAAAAUACAUGAGGAUAUGCAUCCUAAA”, the “apparent Kd” value was 140 nM under setting [1] and 12 nM under setting [2].

For the sequence “AACGGGUGGGUAGGAUAUGGCUAUGUCUCAUUGCUAGAAGGACCAGCUGCUACAUGAGGAUCACCCAUGUCGUAGUGCACCCAC”, the “apparent Kd” value was determined as 93.2 nM under setting [1] and 24.5 nM under setting [2].
